# G6PDH counter – L. mesenteroides G6PDH inhibitors, counter-screen for G6PDH-coupled screening assays, biochemical, Leuconostoc mesenteroides enzyme; actives 0.12% (n = 200,000); Purified L. mesenteroides G6PDH, diaphorase/resazurin coupled fluorescence, 45 min; inhibition, % at 5 µM; glucose-6-phosphate dehydrogenase [Leuconostoc mesenteroides]; in the data active = inhibition above about 50%
# PMI act hi M6P – human PMI activators, high substrate, primary screen, biochemical, fluorescence intensity, near-saturating mannose 6-phosphate. Mannose-6-phosphate isomerase (Homo sapiens), P34949. coupled PMI enzyme assay, resazurin fluorescence, 20 min; stronger effect = higher value; 1 = untreated enzyme, 0 = substrate-free blank. actives 0.34% (n = 190,000). activation factor at 20 µM;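 active = activation factor of 2 or more at 20 µM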
# Target sequence (P34949 whole entry, looked up): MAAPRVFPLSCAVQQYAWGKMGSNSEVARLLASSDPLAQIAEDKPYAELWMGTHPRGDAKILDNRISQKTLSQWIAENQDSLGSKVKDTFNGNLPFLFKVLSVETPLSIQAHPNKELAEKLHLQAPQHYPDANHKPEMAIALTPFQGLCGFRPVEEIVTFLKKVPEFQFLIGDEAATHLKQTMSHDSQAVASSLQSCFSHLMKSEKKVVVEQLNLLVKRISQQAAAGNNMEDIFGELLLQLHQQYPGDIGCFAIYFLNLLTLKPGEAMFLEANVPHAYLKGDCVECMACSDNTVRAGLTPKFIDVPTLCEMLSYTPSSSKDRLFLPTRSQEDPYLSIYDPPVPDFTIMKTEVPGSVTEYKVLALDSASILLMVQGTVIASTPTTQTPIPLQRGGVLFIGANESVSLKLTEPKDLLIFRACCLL
#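 test system = human PMI in coupled enzyme assay | medium = HEPES-buffered pH 7.4 with magnesium and detergent | also added = 1.0 mM mannose-6-phosphate substrate with 0.22 mM NADP+ | compound = 20 µM single dose | times = 20 min incubation at room temperature | measured by = resorufin fluorescence (Ex 544/Em 590 nm) from resazurin via diaphorase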
# Diaph act CS – compounds boosting diaphorase resazurin reduction – biochemical, uHTS, resorufin fluorescence, counter-screen for diaphorase-coupled primary assays, primary screen; Diaphorase/resazurin coupled assay, 16 min; stronger effect = higher value; 1 = vehicle wells, 0 = NADH-free wells; activation factor at 20 µM; actives 0.005% (n = 190,000); AID 1229, 2008;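 active = diaphorase activity raised at least twofold by the compound at 20 µM; inactive = activation factor below 2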
#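 System – purified diaphorase enzyme from Clostridium kluyveri · Input – enzyme 0.07 U/mL final · Also added – final NADH 0.114 mM, resazurin 0.1 mM · Measured by – fluorescence of resorufin, 544 nm excitation, 590 nm emission · Timing – 16 min enzyme reaction, ambient temperature · Measure – resorufin increase flagging diaphorase activators or reducers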
# PMI act – activators of human PMI, primary screen, biochemical, fluorescence intensity, near-Km mannose 6-phosphate. purified human PMI, coupled resazurin fluorescence, 20 min; stronger effect = higher value; 1 = vehicle control, 0 substrate-free wells. activation factor at 20 µM. actives 0.005% (n = 190,000). AID 1214, 2008;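 active = activation factor of 2 or more at 20 µM, relative to plate controls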
# Diaphorase inh – diaphorase inhibitors and chemical oxidizers, primary screen, counter-screen for diaphorase-coupled primary assays, biochemical, uHTS, resorufin fluorescence; diaphorase resazurin-to-resorufin fluorescence, NADH, 16 min; bacterial (C. kluyveri) enzyme, not human; inhibition, % at 20 µM; actives 0.69% (n = 190,000); AID 1217, 2008;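 active = primary screen inhibition at 20 µM above a set limit, cut at about 50% in these data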;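 also: plate controls were DMSO with full reaction for no effect and wells lacking NADH for full effect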
#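 Benchmarks: positive control wells lacking NADH, neutral wells with DMSO only. System: bacterial diaphorase enzyme (C. kluyveri). Input: 0.14 U/mL diaphorase, enzyme working solution. Detection: resorufin fluorescence, excitation 544 nm, emission 590 nm. Times: 16-min room-temperature incubation before reading.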
# * = called active by the depositor. Hits are enriched below; roughly 1.1% of the tested compounds scored in any of these assays.
SMILES,G6PDH counter,PMI act hi M6P,Diaph act CS,PMI act,Diaphorase inh
CCN(CC)c1ccc(S(=O)(=O)N(CC)CC)cc1NC(=O)c1cccnc1,0.9,1,0.9,1,6.0
O=[N+]([O-])c1cccnc1NCc1cccs1,8.3,1,0.8,1,16.6
Oc1ccc(/C=N\Nc2cc(N3CCOCC3)nc(N3CCOCC3)n2)c(O)c1,37.7,0.4,0.7,0.7,34.7
CCn1c(C)nc2cc(C(=O)N/N=C/c3ccc(O)c(O)c3O)ccc21,22.6,0.2,0.2,0.2,75.3*
COC1=C(OC)C(=O)C(CCCCCCCCCCO)=C(C)C1=O,62.6*,0.2,0.4,0.5,57.4*
O=C(NCc1ccccc1)c1ccc2c(=O)n(CC3CCCO3)c(=S)[nH]c2c1 (stereo not given),-5.5,0.9,0.9,1,13.7
O=C1c2ccccc2C(=O)N1/N=C/c1ccc(O)c(O)c1,12.1,0.9,0.5,0.6,51.6*
O=C1CCN(C(=O)Nc2ccccc2Cl)N1,5.8,2.2*,1,1.4,-1.4
CC1CCC2(CC1)NC(=S)N(c1ccccc1)N2 (stereo not given),6.3,2.2*,1,1.9,-1.5
S=c1nc[nH]c2c1sc1nc(N3CCOCC3)c3c(c12)CCCC3,13.6,2*,0.7,1.6,30.5
c1ccc(C2=Nc3ccccc3SC2c2nc3ccccc3[nH]2)cc1 (stereo not given),13.3,1,0.8,0.9,19.3
CC(=O)NCCCNS(=O)(=O)c1ccc(C)cc1,-0.3,1,0.3,0.9,67.0*
O=c1cc(CN2CCCc3ccccc32)nc2sccn12,9.7,2.1*,0.9,1.8,6.8
CCCCC1C(C#N)=C(C)NC2=C1C(=O)CC(C)(C)C2 (stereo not given),5.1,0.9,0.8,0.9,16.4
Oc1ccc(/C=N/Nc2cc(N3CCCC3)nc(N3CCCC3)n2)cc1O,48.6,0.4,0.4,0.4,61.9*
O=C(NCc1ccccc1)c1ccc2c(=O)[nH]c3c(C(=O)NCC4CCCO4)sc(=S)n3c2c1 (stereo not given),-1.9,1,0.3,1.1,69.5*
CCCNC(=O)c1c(N)n(-c2ccc3c(c2)OCO3)c2nc3ccccc3nc12,7.1,0.6,0.8,0.9,16.2
Cc1sc(NC(=S)Nc2ccc(F)cc2)c(C(N)=O)c1C,12.3,0.6,0.4,0.5,58.0*
COc1ccccc1/C=C/C=N/n1c(-c2cc(C)[nH]n2)n[nH]c1=S,6.3,1,0.5,0.8,50.2*
CN(C)CCCNC(CC(=O)Nc1cccc([N+](=O)[O-])c1)C(=O)O (stereo not given),-1.8,1,1,1,-0.6
O=C1OCC(CO)(CO)N=C1NNc1ccccc1Cl,4.4,2*,0.9,1.6,9.6
C/C(N)=C(/C#N)C(=O)CN1CCCCC1,-1.9,1,0.8,1,17.0
CC(=O)c1c(N2CCCC2)nc(=S)n(-c2ccccc2)c1C,-4.9,1.1,0.5,1.1,54.2*
COc1cccc(-n2c(SCc3cc(=O)oc4cc(O)c(O)cc34)nc3ccccc3c2=O)c1,-1.5,0.5,0.4,0.4,58.6*
CCCNC(=S)N1CCC(C(=O)c2ccc3c(c2)OCCO3)CC1,27.4,1,0.9,1,13.1
SMILES,G6PDH counter,PMI act hi M6P,Diaph act CS,PMI act,Diaphorase inh
CCCCNc1nc(=S)n(-c2ccccc2)c(C)c1C(C)=O,1.5,0.9,0.3,0.9,71.4*
COc1ccc(C(=O)CSc2nc(C)cc(=O)[nH]2)cc1,-16.4,1.2,0.9,1.1,7.2
Cc1ccc(CNC(=O)c2ccc3c(=O)n(CC4CCCO4)c(=S)[nH]c3c2)cc1 (stereo not given),-23.4,0.8,0.9,0.9,6.6
CN(C)c1ccc(/C=N/n2c(-c3cccnc3)n[nH]c2=S)cc1,7.2,0.9,0.3,0.9,72.1*
CC(C)(C)OC(=O)COc1cc(OCC(=O)OC(C)(C)C)c2c(=O)cc(-c3ccccc3)oc2c1,11.2,0.9,0.8,0.8,22.7
c1ccc2c3c(cc(N4CCOCC4)c2c1)OC1(N2CCOCC2)CCCCC1O3 (stereo not given),50.4*,0.4,0.7,0.7,25.3
Cc1ccc(-n2c3nc(=O)[nH]c(=O)c-3cc3cc([N+](=O)[O-])ccc32)cc1C,-33.9,1,0.1,0.9,90.9*
O=C(O)CC(NC(=O)Cc1ccc([N+](=O)[O-])cc1)c1ccc2c(c1)OCO2 (stereo not given),4.4,1.1,1,1.3,3.4
O=c1c2c([nH]c3ccc(Br)cc13)CCCC2,11.6,1.1,1,1.2,1.0
O=C(CSc1n[nH]c(-c2ccccc2)n1)c1ccc(O)c(O)c1,12.4,1,0.3,1.1,71.1*
O=C1CC(=C2c3ccccc3-c3ccccc32)C(=O)N1CCCCN1CCN(c2ccccc2)CC1,-0.3,2.1*,1,1.5,-2.8
Cc1ccccc1OCC(=O)Nc1ccccc1N1CCC(C)CC1,-2.0,1,0.9,0.9,9.6
Oc1cccc(C=NCc2ccccc2)c1O,60.2*,0.5,0.4,0.5,61.7*
O=C1O/C(=C/C(=O)N2CCOCC2)c2ccccc21,3.8,0.9,0.8,0.9,16.2
Cc1ccc(S(=O)(=O)N/N=C2\C(=O)C3(C)CCC2C3(C)C)cc1 (stereo not given),11.0,2.1*,0.9,1.8,8.3
CCCCn1c(=O)cc(O)c2ccccc21,1.8,0.9,0.9,0.9,14.2
CC(=O)n1cc([C@H]2C=C(C(=O)N3CCN(Cc4ccc5c(c4)OCO5)CC3)O[C@@H](OCc3ccc(CO)cc3)C2)c2ccccc21,6.9,1,0.8,0.9,23.0
CCOc1cccc2sc(NN)nc12,-2.4,2.2*,0.9,1.6,9.3
[O-]C1=N/[N+](=C/c2ccccc2Cl)CC1,-0.5,2*,0.9,1.5,14.0
COc1ccc(C(=O)n2ccc(C)n2)cc1Br,1.0,0.9,0.8,0.8,16.3
